# Data: PubChem BioAssay AID463080 (The Scripps Research Institute Molecular Screening Center, 2010)
# Biological target: Wee1-like protein kinase (Homo sapiens) (UniProt P30291)
# Experiment: WEE1 stabilizers, potency, late-stage follow-up, cell-based, HeLa, WEE1K328M-luciferase, luminescence, assay provider (AID 463080)
# Conditions: HeLa WEE1K328M-luciferase stabilization
# Method in brief: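 Incubation: 20 h compound treatment at 37 °C. Test system: transfected HeLa with WEE1 K328M–luciferase reporter. Repeats: four replicate wells. Signal: lytic luciferase luminescence. Read-out: EC50 of WEE1-fusion to luciferase-only luminescence ratio, higher meaning stabilization.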
# Wee1-like protein kinase (Homo sapiens), sequence (P30291 whole entry K328M): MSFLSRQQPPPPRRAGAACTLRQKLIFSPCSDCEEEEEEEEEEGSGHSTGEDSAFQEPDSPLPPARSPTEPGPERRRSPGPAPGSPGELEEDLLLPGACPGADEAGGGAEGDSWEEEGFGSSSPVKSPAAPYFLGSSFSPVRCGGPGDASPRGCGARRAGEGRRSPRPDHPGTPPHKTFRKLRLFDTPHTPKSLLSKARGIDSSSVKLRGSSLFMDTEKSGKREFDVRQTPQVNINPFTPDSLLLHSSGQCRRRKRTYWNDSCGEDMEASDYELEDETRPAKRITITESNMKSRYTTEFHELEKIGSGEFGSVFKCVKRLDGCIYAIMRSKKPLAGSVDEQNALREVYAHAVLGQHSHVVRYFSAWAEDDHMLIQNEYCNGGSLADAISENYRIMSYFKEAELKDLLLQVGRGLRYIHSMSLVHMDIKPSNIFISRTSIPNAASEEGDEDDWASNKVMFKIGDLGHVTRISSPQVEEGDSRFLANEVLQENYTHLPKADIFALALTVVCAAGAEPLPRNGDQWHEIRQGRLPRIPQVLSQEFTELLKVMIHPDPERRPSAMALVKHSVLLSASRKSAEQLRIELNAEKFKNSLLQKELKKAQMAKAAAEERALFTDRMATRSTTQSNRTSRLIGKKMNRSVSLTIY
row,EC50 [nM],Structure (SMILES)
1,624,c1ccc2[nH]c(CNc3nc(N4CCOCC4)nc4c3ncn4-c3ccsc3)nc2c1
2,201,CC(C)n1cnc2c(NCc3nc4c([N+](=O)[O-])cccc4[nH]3)nc(N3CCOCC3)nc21
3,207,CCOC(=O)c1cccc2[nH]c(CNc3nc(N4CCOCC4)nc4c3ncn4-c3ccsc3)nc12
4,40,O=[N+]([O-])c1cccc2[nH]c(CNc3nc(N4CCOCC4)nc4c3ncn4-c3ccsc3)nc12
5,164,Clc1ccc2nc(CNc3nc(N4CCOCC4)nc4c3ncn4-c3ccsc3)[nH]c2c1
